Data set [1] has as its target T1, Alpha-ketoglutarate-dependent dioxygenase FTO (Homo sapiens, UniProt Q9C0B1). Nature of the data set: Inhibition of FTO (unknown origin) (31 to 505 residues) expressed in Escherichia coli BL21 (DE3) cells assessed as reduction in 3-meT substrate demethylation by measuring demethylation ratio at 80 uM incubated for 17 hrs at 16 degC by HPLC method. Details: scale not given: the % may be the effect or the level left. In short, it runs like this: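 Preliminary screen with FTO and 3meT substrate (0.1 mg/mL stock) in MES, FeSO4, αKG and L-ascorbate; inhibitor added from a 4 mM DMSO stock, with DMSO alone as control. Incubated 17 h at 16 °C, centrifuged, then analysed by C18 reverse-phase HPLC (water/methanol gradient). Demethylated fraction of substrate reported.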
Target sequence in this assay (Q9C0B1 whole entry, looked up, the tested form may be a part): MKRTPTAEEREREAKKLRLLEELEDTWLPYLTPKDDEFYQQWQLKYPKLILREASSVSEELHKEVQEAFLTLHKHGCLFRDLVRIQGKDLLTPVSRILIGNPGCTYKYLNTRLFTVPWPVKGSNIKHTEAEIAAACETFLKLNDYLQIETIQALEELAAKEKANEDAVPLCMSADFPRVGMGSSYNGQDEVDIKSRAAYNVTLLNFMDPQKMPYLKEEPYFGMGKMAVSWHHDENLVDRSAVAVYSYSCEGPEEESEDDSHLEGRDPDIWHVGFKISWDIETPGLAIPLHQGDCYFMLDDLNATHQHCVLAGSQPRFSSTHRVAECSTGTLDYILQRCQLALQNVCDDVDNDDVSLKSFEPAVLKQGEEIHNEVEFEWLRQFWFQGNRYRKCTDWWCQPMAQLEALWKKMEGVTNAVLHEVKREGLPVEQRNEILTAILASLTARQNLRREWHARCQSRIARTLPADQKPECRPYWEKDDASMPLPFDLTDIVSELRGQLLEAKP

The target of data set [2] is T1, Alpha-ketoglutarate-dependent dioxygenase FTO. Nature of the data set: Binding affinity to FTO (unknown origin) (31 to 505 residues) expressed in Escherichia coli BL21 (DE3) by ITC method. The method, boiled down: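 ITC at 25 °C. Cell contained 140 μM FTO (residues 31–505, His/Ni-resin and ion-exchange purified from E. coli BL21(DE3) after IPTG induction) in 25 mM HEPES pH 7.5, 100 mM NaCl, 10 mM β-mercaptoethanol, 10% DMSO. Titrant was the same buffer with 1.5 mM ligand, given as one 0.4 μL then 2.0 μL injections every 150 s at 750 rpm. Buffer-only dilution heats subtracted before fitting Kd.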
For orientation: In ITC the heat of successive injections is recorded.
Target sequence in this assay (Q9C0B1 whole entry, the tested form may be a part): as the sequence (Q9C0B1 whole entry, looked up, the tested form may be a part) above

Data set [3] can be described thus: Cytotoxicity against mouse 3T3L1 cells assessed as effect on cell morphology at 1 to 20 uM incubated for 8 days. It is filed as cell-based. Particulars: 3t3-l1, 192 h. In short, it runs like this: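 3T3-L1 preadipocytes were exposed to 1, 10 or 20 μM for 8 days. Cell health was judged from morphology.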
Data set [4] deals with Alpha-ketoglutarate-dependent dioxygenase FTO (Mus musculus) (UniProt Q8BGW1). Nature of the data set: Inhibition of FTO in mouse 3T3L1 cells increase in […] m6A modified mRNA levels at 10 uM incubated for 48 hrs by dot blot method. It counts as cell-based. To be noted: 3T3-L1. In short, it runs like this: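 3T3-L1 preadipocytes stably transfected with empty pcDNA3.1, WT-FTO or R96Q-FTO were grown in high-glucose DMEM/10% FBS. Post-confluent cells were differentiated 48 h with insulin, dexamethasone and IBMX, then given 10 μM compound plus insulin for 48 h. mRNA m6A was quantified as relative integrated optical density; mean ± SEM, n = 4.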

The subject of data set [5] is Alpha-ketoglutarate-dependent dioxygenase FTO (Homo sapiens), Q9C0B1 [R96Q]. To be noted: 3T3-L1, 10 uM.
Data set [6] concerns the target T1, Alpha-ketoglutarate-dependent dioxygenase FTO. Particulars: BL21-DE3, 80 uM.
Target sequence in this assay (Q9C0B1 whole entry, looked up, the tested form may be a part): as above
Data set [7] has the same target. To be noted: 3T3-L1, 10 uM.
Target sequence in this assay (Q9C0B1 whole entry, looked up, the tested form may be a part): as above
For data set [8] the target is unchanged. Briefly: biochemical.
Target sequence in this assay (Q9C0B1 whole entry, the tested form may be a part): as the sequence (Q9C0B1 whole entry, looked up, the tested form may be a part) above

The results in this text go back to ChEMBL document CHEMBL3612002, “Identification of A Novel Small-Molecule Binding Site of the Fat Mass and Obesity Associated Protein (FTO)” (J Med Chem, 2015).

Activity calls are given as the source filed them. No cut-off for these calls is given here.

Alpha-ketoglutarate-dependent dioxygenase FTO (Homo sapiens), Q9C0B1 [R96Q], sequence (Q9C0B1 whole entry R96Q): as the sequence (Q9C0B1 whole entry, looked up, the tested form may be a part) above, with R96Q counted along it
Alpha-ketoglutarate-dependent dioxygenase FTO (Mus musculus), sequence (Q8BGW1 whole entry): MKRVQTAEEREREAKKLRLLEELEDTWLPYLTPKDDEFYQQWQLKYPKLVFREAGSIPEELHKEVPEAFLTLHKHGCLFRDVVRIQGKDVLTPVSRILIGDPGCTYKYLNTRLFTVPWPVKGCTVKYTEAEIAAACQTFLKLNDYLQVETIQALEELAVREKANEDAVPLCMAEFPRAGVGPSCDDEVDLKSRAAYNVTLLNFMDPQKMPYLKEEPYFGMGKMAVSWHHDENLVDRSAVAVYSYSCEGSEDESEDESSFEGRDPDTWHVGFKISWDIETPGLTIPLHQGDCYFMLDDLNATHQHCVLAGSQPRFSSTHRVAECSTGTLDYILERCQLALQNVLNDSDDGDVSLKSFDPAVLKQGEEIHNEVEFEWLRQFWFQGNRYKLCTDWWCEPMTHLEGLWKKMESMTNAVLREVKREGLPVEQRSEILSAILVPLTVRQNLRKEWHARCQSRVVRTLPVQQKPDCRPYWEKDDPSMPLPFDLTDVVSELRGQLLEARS

With `O=C(Nc1cc(Cl)c(O)cc1O)C1(c2c(F)cccc2F)CCC1`, the Activity in data set [1] is 15.2%. As usually defined, the Kd is the concentration at which binding is half-saturated. As usually defined, the IC50 is the point on the concentration scale where inhibition reaches its midpoint. As to `O=C(Nc1cc(Cl)c(O)cc1O)C1(c2ccccc2)CCC1`, the Activity in data set [1] was 14.4%; in data set [3], “Non-toxic”. Also, the Kd in data set [2] is 13 µM. The inhibition result in data set [4], in data set [5] and in data set [7] was “Active” in each case. Besides, the inhibition result in data set [6] is “Dose-dependent effect”. In data set [8], this compound returned an IC50 of 4.95 µM. As to `O=C(Nc1cc(Cl)c(O)cc1O)C1(c2ccc([N+](=O)[O-])cc2[N+](=O)[O-])CCC1`, the Activity in data set [1] was 26.1%. With `O=C(Nc1cc(Cl)c(O)cc1O)C1(c2ccc3ccccc3c2)CCC1`, in data set [1], the Activity stood at 18.4%. The same measure, in the same setting: as for `O=C(Nc1cc(Cl)c(O)cc1O)C1(c2ccccc2Cl)CCC1`, the figure is 16.9%; as for `O=C(Nc1cc(Cl)c(O)cc1O)C1(c2cccc(C(F)(F)F)c2)CCC1`, 29.8%; as for `O=C(Nc1cc(Cl)c(O)cc1O)C1(c2ccc(Br)cc2)CCC1`, 31.3%. The same measure, in the same setting: as for `CCCCc1ccc(C2(C(=O)Nc3cc(Cl)c(O)cc3O)CCC2)cc1`, the figure is 22.2%; as for `O=C(Nc1cc(Cl)c(O)cc1O)C1(c2cccc(Oc3ccccc3)c2)CCC1`, 17.3%; as for `O=C(Nc1cc(Cl)c(O)cc1O)C1(c2cc(C(F)(F)F)cc(C(F)(F)F)c2)CCC1`, 61.9%. On the same count and under the same terms, as for `CCCCc1cccc(C2(C(=O)Nc3cc(Cl)c(O)cc3O)CCC2)c1`, the figure is 18.2%; as for `O=C(Nc1cc(Cl)c(O)cc1O)C1(c2cccc(Br)c2)CCC1`, 18.7%; as for `O=C(Nc1cc(Cl)c(O)cc1O)C1(c2ccc([N+](=O)[O-])cc2)CCC1`, 46.9%. Consider `O=C(Nc1cc(Cl)c(O)cc1O)C1(c2c(Cl)cccc2Cl)CCC1`, for which the Activity in data set [1] was determined as 15.4%. Same read-out and setting: in the case of `O=C(Nc1cc(Cl)c(O)cc1O)C1(c2cccc(O)c2)CCC1` it was 25.8%. Same read-out and setting: as for `O=C(Nc1cc(Cl)c(O)cc1O)C1(c2cccc(Cl)c2)CCC1`, the figure is 16.9%; as for `O=C(Nc1cc(Cl)c(O)cc1O)C1(c2cccc3ccccc23)CCC1`, 39%. Take `O=C(Nc1cc(Cl)c(O)cc1O)C1(c2ccc(O)cc2)CCC1`: the Activity in data set [1] turned out to be 17.8%. Consider `O=C(Nc1cc(Cl)c(O)cc1O)C1(c2ccccc2Br)CCC1`, for which the Activity in data set [1] was determined as 21.6%.

As for `O=C(Nc1cc(Cl)c(O)cc1O)C1(c2ccc(Cl)cc2)CCC1`, the Activity in data set [1] amounted to 29.2%.
